The list is not random: actives were taken first. Their share in the collection is about 2.7%.
ASAP1 GAP inh: inhibitors of human ASAP1 ArfGAP activity | Q9ULH1 | ASAP1-stimulated ARF1 GTP hydrolysis, GDP FP detection | inhibition, % at 16.5 µM | actives 0.19% (n = 360,000) | AID 624377; in the data active = inhibition above about 25%;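 note: 0% = vehicle with enzyme and substrate and 100% = no enzyme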
Target sequence (Q9ULH1 325-724 limits assumed): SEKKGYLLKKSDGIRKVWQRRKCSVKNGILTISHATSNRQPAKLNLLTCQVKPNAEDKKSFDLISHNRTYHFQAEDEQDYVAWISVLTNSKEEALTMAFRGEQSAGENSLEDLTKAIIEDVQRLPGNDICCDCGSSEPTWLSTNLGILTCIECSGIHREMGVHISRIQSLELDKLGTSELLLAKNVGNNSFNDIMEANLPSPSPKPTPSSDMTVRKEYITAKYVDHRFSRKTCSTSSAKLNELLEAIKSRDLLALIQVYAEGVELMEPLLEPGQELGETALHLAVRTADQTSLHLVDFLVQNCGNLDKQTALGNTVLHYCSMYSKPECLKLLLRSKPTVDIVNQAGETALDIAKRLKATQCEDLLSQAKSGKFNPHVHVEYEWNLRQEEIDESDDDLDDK
sPLA2-III inh: Inhibits HGIII-sPLA2 liposome hydrolysis, primary screen; QFRET BODIPY PC-A2 liposome hydrolysis, fluorescence; inhibition, % at 12.2 µM; Q9NZ20; AID 743126; actives 0.56% (n = 370,000);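 active = inhibition above mean plus 3 SD of compounds lying within the high and low control bounds, cut at about 19% in these data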;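 note: 0% = median of test compound wells and 100% = no enzyme DMSO wells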
Rev-erbA mod: modulates human Rev-erb alpha binding to DNA | activity, % at 10 µM | actives 0.79% (n = 370,000) | P20393 | AID 1259318 | Rev-erbα–FITC-DNA binding, fluorescence polarization, 90 min;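 active = activity above about 14%, limit read from the data; passing the limit was not always enough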;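 note: 0% = DMSO wells with 35 nM protein and 100% = DMSO wells with 750 nM protein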
bovine MsrA act: activates bovine MsrA enzyme; purified bovine MsrA, absorbance read-out; activation, % at 10.6 µM; actives 0.3% (n = 360,000); AID 602163; in the data active = activation above about 7.5%;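 note: 0% = vehicle and 100% = reference activator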
MsrA inhibitor: inhibits bovine methionine sulfoxide reductase A; purified bovine MsrA, absorbance read-out; inhibition, % at 15.5 µM; actives 0.75% (n = 360,000); in the data active = inhibition above about 4.5%;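 note: 0% = vehicle wells with enzyme and 100% = reference inhibitor wells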
ARFGAP1 inh: rat ARFGAP1 inhibition; Q62848; Arfgap1-stimulated ARF1 GTP hydrolysis, GDP FP detection; inhibition, % at 16.5 µM; actives 0.26% (n = 360,000); AID 651572;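 active = inhibition above a per-plate limit, mean inhibition of low control wells plus 3 SD, cut at about 25% in these data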;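 note: 0% = DMSO wells with enzyme and 100% = wells lacking Arfgap1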
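material = rat Arfgap1 catalytic domain, aa 1-136 | also added = human ARF1(Δ1-17)-GTP substrate | compound dosing = one concentration, 16.5 µM, DMSO 1.26% | times = GTP hydrolysis reaction 2 h at 25 °C | measured by = FP, GDP Alexa 633 tracer displaced from anti-GDP antibody, 620/688 nm | evaluation = percent inhibition of Arfgap1-stimulated GTP hydrolysis | replication = single well per compound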
sPLA2 confirm: human GIII-sPLA2 inhibition, confirmation; actives 34% (n = 2,000); inhibition, % at 12.2 µM; AID 743280; shares compounds with sPLA2-III inh; recombinant hGIII-sPLA2, BODIPY PC-A2 QFRET fluorescence;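 active = mean inhibition across triplicates above the hit cutoff set in the earlier primary screen, cut at about 19% in these data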;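 note: 0% = enzyme with DMSO and 100% = DMSO wells lacking enzyme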
BODIPY interf: 535nm fluorescence interference, HGIII-sPLA2 counter-screen. BODIPY FL product fluorescence interference, QFRET. actives 8.5% (n = 2,000). shares compounds with sPLA2-III inh. inhibition, % at 12.2 µM. AID 743282;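 active = average inhibition above the solvent-only control mean plus 3 SD, cut at about 6% in these data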;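 note: 0% = DMSO with substrate plus product and 100% = DMSO with substrate alone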
BODIPY interf DR: 535nm optical interference dose response, HGIII-sPLA2 counter-screen | shares compounds with sPLA2-III inh | BODIPY FL product fluorescence interference, cell-free | IC50, µM | 240 tested, under 10 active;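 active = IC50 at or below 10 µM; inactive = IC50 above 10 µM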
Active calls of the source: *; nt = not tested or not shown.

SMILES	ASAP1 GAP inh	sPLA2-III inh	Rev-erbA mod	bovine MsrA act	MsrA inhibitor	ARFGAP1 inh	sPLA2 confirm	BODIPY interf	others
CC(/C=C1\SC(=S)N(CCC(=O)Nc2ccc(O)cc2)C1=O)=C\c1ccccc1	1	19*	1	-5	2	22	-3	4
COc1ccc(NC(=O)CSc2ccc(-c3ccccn3)nn2)cc1OC	6	19*	-4	-2	0	1	-1	-27
O=C(OCC#CCSc1nnc(-c2cccc3ccccc23)o1)c1ccsc1	nt	-13	0	nt	nt	nt	nt	nt
CCCC(=O)Nc1cc(C)c2c(=O)oc3ccccc3c2n1	4	8	-3	0	1	15	nt	nt
Cc1cc(C(=O)NCC(=O)OCC(=O)N(C(C)C)C(C)C)ccc1[N+](=O)[O-]	9	21*	3	-4	0	-1	1	-9
Cc1ccc(/C(N)=N/OC(=O)CCc2ccccc2)cc1	7	20*	0	-3	0	6	-4	-6
CCCN1C(=O)/C(=C/c2ccc(C)s2)NC1=S	-1	8	2	-9	2	-1	nt	nt
COc1ccc(N)c2c1C(=O)c1ccccc1C2=O	0	33*	0	-6	0	11	37*	14*
CN(C)c1ccc(N=Nc2ccccc2C(=O)OCC(=O)NC2CCCC2)cc1	11	20*	22	-2	0	18	24*	-11
Nc1ccc(NC(=O)c2cccs2)c(Cl)c1	-16	22*	3	-8	1	8	7	2
CCOC(=O)c1ccc(NC(=O)c2nc[nH]c2C(=O)N[C@H](C)CO)cc1	-2	-2	-7	-7	0	16	nt	nt
Nc1[nH]n(-c2ccccc2)c(=O)c1N=Nc1ccc2c(c1)OCO2	1	21*	5	-2	1	3	27*	6
COc1cccc(C(=O)Nc2c[nH]c(=O)[nH]c2=O)c1	-3	21*	3	-2	0	9	3	-5
O=C(O)c1ccccc1C(=O)Nc1ccc(S(=O)(=O)NC2CCCCC2)cc1	-2	20*	2	-3	1	-14	3	-3
O=C(NCCN1CCC(Cc2ccccc2)CC1)C1CCCN(S(=O)(=O)c2ccc([N+](=O)[O-])cc2)C1 (stereo not drawn)	nt	2	-4	nt	nt	nt	nt	nt
NNc1nc(-c2ccccc2)c2cc(Cl)ccc2n1	-1	19*	0	-1	1	-5	26*	4
Fc1cccc(Nc2nc3ccccc3n3nnnc23)c1	-16	2	-1	-7	3	5	nt	nt
COc1ccc(C(=O)Oc2cc(/C=N/NC(N)=S)ccc2OC)cc1	12	5	0	0	2	-7	nt	nt
Cc1cnc(C(=O)OCC(=O)Nc2cccc(C)c2C)cn1	6	3	1	-6	0	-7	nt	nt
N=C1C(c2nc3ccccc3[nH]2)=C(O)CN1c1ccccc1	7	22*	-2	-3	-1	-7	14	-5
N#Cc1cccc(NC(=O)OCCN2C(=O)CCC23CCC(c2ccc(Cl)cc2)CC3)c1 (stereo not drawn)	nt	3	6	nt	nt	nt	nt	nt
C=C1CCN([C@@H](CC(C)C)C(=O)Nc2nc3ccc(Cl)cc3s2)S(=O)(=O)c2ccccc21	9	-15	3	-3	1	-3	nt	nt
CCn1c(-c2cccc(Br)c2)n[nH]c1=S	5	23*	8	-7	0	9	34*	-3	BODIPY interf DR=>122
CCC(=O)Nc1cccc(NC(=S)NC(=O)c2ccc(Cl)cc2Cl)c1	2	21*	2	-5	1	-2	5	-7

Screening data as filed in PubChem.
